Experimental data taken from ChEMBL document CHEMBL4043195, “Development of water-soluble 3,5-dinitrophenyl tetrazole and oxadiazole antitubercular agents” (Bioorg Med Chem, 2017).
Converted amounts (≈) assume the structure as drawn.

What was measured:
Mycobacterium kansasii [1] = assay: Antimycobacterial activity against Mycobacterium kansasii CNCTC My 235/80 incubated for 14 days by micromethod; type: functional; settings: for MIC99: Mycobacterium kansasii, CNCTC My 235/80, 336 h
Method in brief: (§1)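 M. kansasii MIC by micromethod in Sula's semisynthetic medium. Inoculum was a 1.0 McFarland suspension diluted 10^-4, 0.1 mL per well. Compounds were dissolved in DMSO and tested at 32 to 0.03 µM in twofold steps. […] INH and RIF were reference drugs.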

Mycobacterium avium = assay: Antimycobacterial activity against Mycobacterium avium CNCTC My 330/88 incubated for 14 days by micromethod; type: functional; settings: for MIC99: Mycobacterium avium, CNCTC My 330/88, 336 h
Method in brief: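 Micromethod MIC assay in Sula's semisynthetic medium. The inoculum was a 1.0 McFarland suspension diluted 10^-5, with 0.1 mL added per well. Compounds were dissolved in DMSO and tested at 1000 to 1 µM in two-fold steps. Plates were incubated at 37 °C for 14 days. […] INH and RIF were the reference drugs.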

[2] = system: Mycobacterium tuberculosis; assay: Antimycobacterial activity against Mycobacterium tuberculosis H37Rv CNCTC My 331/88 incubated for 14 days by micromethod; type: functional; settings: for MIC99: Mycobacterium tuberculosis, H37Rv CNCTC My 331/88, 336 h
Method in brief: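 Strain H37Rv was tested in Sula's semisynthetic medium by micromethod. The basic suspension was set to 1.0 McFarland and diluted 10^-3, with 0.1 mL added per well. Compounds were added from DMSO at 32 to 0.03 µM. […] INH and RIF were used as standards.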

Mycobacterium kansasii [3] = assay: Antimycobacterial activity against Mycobacterium kansasii 6509/96 incubated for 14 days by micromethod; type: functional; settings: for MIC99: Mycobacterium kansasii, 6509/96, 336 h; method in brief: as §1
[4] = system: Mycobacterium tuberculosis; assay: Antimycobacterial activity MDR/XDR against Mycobacterium tuberculosis isolate Praha 4 incubated for 14 days by micromethod; settings: isolate Praha 4, 336 h
[5] = system: Mycobacterium tuberculosis; assay: Antimycobacterial activity MDR/XDR against Mycobacterium tuberculosis isolate 9449/2007 incubated for 14 days by micromethod; type: functional; settings: for MIC99: isolate 9449/2007, 336 h
[6] = system: Mycobacterium tuberculosis; assay: Antimycobacterial activity MDR/XDR against Mycobacterium tuberculosis isolate 7357/1998 incubated for 14 days by micromethod; type: functional; settings: for MIC99: isolate 7357/1998, 336 h
[7] = system: Mycobacterium tuberculosis; assay: Antimycobacterial activity MDR/XDR against Mycobacterium tuberculosis isolate 8666/2010 incubated for 14 days by micromethod; type: functional; settings: for MIC99: isolate 8666/2010, 336 h
[8] = system: Mycobacterium tuberculosis; assay: Antimycobacterial activity MDR/XDR against Mycobacterium tuberculosis isolate Praha 131 incubated for 14 days by micromethod; type: functional; settings: for MIC99: isolate Praha 131, 336 h
[9] = system: Mycobacterium tuberculosis; assay: microbe, parasite or virus in culture; settings: isolate 234/2005, 336 h
[10] = system: Mycobacterium tuberculosis; assay: Antimycobacterial activity MDR/XDR against Mycobacterium tuberculosis isolate Praha 1 incubated for 14 days by micromethod; type: functional; settings: for MIC99: isolate Praha 1, 336 h
COS-1 = assay: Cytotoxicity against African green monkey COS1 cells assessed as reduction in cell viability incubated for 48 hrs by CellTiter 96 aqueous one solution cell proliferation assay; type: cell-based; settings: Chlorocebus aethiops, COS-1, 48 h
Method in brief: (§2)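 Caco-2, HepG2, A431 and COS-1 cells were exposed 48 h to compound or DMSO vehicle (0.1%) in Opti-MEM reduced-serum medium. MTS reagent was added for 4 h and formazan absorbance read at 490 nm. A 10% SDS toxic control was added 45 min before MTS. Vehicle and SDS were set to 100% and 0% viability; values given as relative viability at 30 µM. Triplicates, repeated at least three times.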

[11] = Solubility in pH 7.4 PBS buffer by HPLC method; type: physicochemical
Method in brief: (§3)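 Salt (15 mg) was shaken 2 h at room temperature in 1 mL 0.05 M citrate pH 3, 1 mL 0.1 M acetate pH 5, or 5 mL PBS pH 7.4. Suspensions were decanted and filtered (0.22 µm PTFE). Citrate and acetate solutions were diluted 500-fold in water/acetonitrile 1:1. Analysis by HPLC with diode-array detection on a C18 column at 30 °C. At least 4 repeats.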

[12] = Cytotoxicity against human A431 cells assessed as cell viability at 30 uM incubated for 48 hrs by CellTiter 96 aqueous one solution cell proliferation assay; type: cell-based, A-431; settings: read-out: Activity; method in brief: as §2
Caco-2 = assay: Cytotoxicity against human Caco2 cells assessed as reduction in cell viability incubated for 48 hrs by CellTiter 96 aqueous one solution cell proliferation assay; type: cell-based; settings: Caco-2, 48 h; method in brief: as §2
[13] = Cytotoxicity against human HepG2 cells assessed as cell viability at 30 uM incubated for 48 hrs by CellTiter 96 aqueous one solution cell proliferation assay; type: cell-based; settings: read-out: Activity; method in brief: as §2
HepG2 = assay: Cytotoxicity against human HepG2 cells assessed as reduction in cell viability incubated for 48 hrs by CellTiter 96 aqueous one solution cell proliferation assay; type: cell-based; settings: HepG2, 48 h; method in brief: as §2
[14] = Solubility in pH 3.0 citrate buffer by HPLC method; type: physicochemical; method in brief: as §3
[15] = Solubility in pure water at room temperature by HPLC method; type: physicochemical
[16] = Solubility in pH 5 acetate buffer by HPLC method; type: physicochemical; method in brief: as §3
A-431 = assay: Cytotoxicity against human A431 cells assessed as reduction in cell viability incubated for 48 hrs by CellTiter 96 aqueous one solution cell proliferation assay; type: cell-based; settings: A-431, 48 h; method in brief: as §2
[17] = Cytotoxicity against African green monkey COS1 cells assessed as cell viability at 30 uM incubated for 48 hrs by CellTiter 96 aqueous one solution cell proliferation assay; type: cell-based; settings: chlorocebus aethiops, COS-1 cells; read-out: Activity; method in brief: as §2
[18] = Cytotoxicity against human Caco2 cells assessed as cell viability at 30 uM incubated for 48 hrs by CellTiter 96 aqueous one solution cell proliferation assay; type: cell-based; settings: Caco-2 cells, read-out: Activity; method in brief: as §2

Row | Compound | MIC99 (Mycobacterium kansasii [1]) [µM] | MIC99 (Mycobacterium avium) [µM] | MIC99 [2] [µM] | MIC99 (Mycobacterium kansasii [3]) [µM] | other results
1 | O=[N+]([O-])c1cc(-c2nnn(CCCN3CCCCC3)n2)cc([N+](=O)[O-])c1 | 16 (≈ 5.78 µg/mL) | 62.5 (≈ 22.6 µg/mL) | 4 (≈ 1.45 µg/mL) | 16 (≈ 5.78 µg/mL) | –
2 | O=[N+]([O-])c1cc(CSc2nnc(CCCN3CCOCC3)o2)cc([N+](=O)[O-])c1 | 8 (≈ 3.28 µg/mL) | 500 (≈ 205 µg/mL) | 8 (≈ 3.28 µg/mL) | 8 (≈ 3.28 µg/mL) | –
3 | CC1COc2c(N3CCN(C)CC3)c(F)cc3c(=O)c(C(=O)O)cn1c23 (stereo not drawn) [OFLOXACIN] | – | – | – | – | MIC99 [4]: > 16 µM
4 | CN[C@@H]1[C@H](O[C@H]2[C@H](O[C@H]3[C@H](O)[C@@H](O)[C@H](N=C(N)N)[C@@H](O)[C@@H]3N=C(N)N)O[C@@H](C)[C@]2(O)C=O)O[C@@H](CO)[C@H](O)[C@H]1O [STREPTOMYCIN] | – | – | – | – | MIC99 [4]: > 32 µM; MIC99 [5]: > 32 µM; MIC99 [6]: > 32 µM; MIC99 [7]: > 32 µM; MIC99 [8]: > 32 µM
5 | NCC[C@H](O)C(=O)N[C@@H]1C[C@H](N)[C@@H](O[C@H]2O[C@H](CN)[C@@H](O)[C@H](O)[C@H]2O)[C@H](O)[C@H]1O[C@H]1O[C@H](CO)[C@@H](O)[C@H](N)[C@H]1O [AMIKACIN] | – | – | – | – | MIC99 [8]: > 32 µM
6 | CO[C@H]1/C=C/O[C@@]2(C)Oc3c(C)c(O)c4c(O)c(c(/C=N/N5CCN(C)CC5)c(O)c4c3C2=O)NC(=O)/C(C)=C\C=C\[C@H](C)[C@H](O)[C@@H](C)[C@@H](O)[C@@H](C)[C@H](OC(C)=O)[C@@H]1C [RIFAMPIN] | 0.25 (≈ 0.206 µg/mL) | 32 (≈ 26.3 µg/mL) | 0.25 (≈ 0.206 µg/mL) | 0.125 (≈ 0.103 µg/mL) | MIC99 [4]: > 8 µM; MIC99 [5]: > 8 µM; MIC99 [6]: > 8 µM; MIC99 [7]: > 8 µM; MIC99 [9]: > 8 µM; MIC99 [8]: > 8 µM; MIC99 [10]: > 8 µM
7 | O=[N+]([O-])c1cc(-c2nnc(SCCCN3CCCCC3)o2)cc([N+](=O)[O-])c1 | 32 (≈ 12.6 µg/mL) | 62.5 (≈ 24.6 µg/mL) | 8 (≈ 3.15 µg/mL) | 16 (≈ 6.29 µg/mL) | –
8 | CN1CCN(CCCn2nnc(-c3cc([N+](=O)[O-])cc([N+](=O)[O-])c3)n2)CC1 | 32 (≈ 12 µg/mL) | 250 (≈ 94.1 µg/mL) | > 32 | > 32 | –
9 | GENTAMICIN | – | – | – | – | MIC>99 [5]: 1 µM; MIC>99 [6]: 1 µM; MIC>99 [7]: 2 µM; MIC>99 [8]: > 8 µM; MIC>99 [10]: 1 µM
10 | Cl.Cl.O=[N+]([O-])c1cc(CSc2nnc(CCCCCN3CCN(Cc4ccccc4)CC3)o2)cc([N+](=O)[O-])c1 | 2 | 32 | 2 | – | MIC99 [4]: 2 µM; IC50 (COS-1): > 30 µM; solubility [11]: 113 µM; viability at 48 h, 30 µM [12]: 86%; IC50 (Caco-2): > 30 µM; viability at 48 h, 30 µM [13]: 112%; MIC99 [5]: 2 µM; IC50 (HepG2): > 30 µM; MIC99 [6]: 2 µM; solubility [14]: 18000 µM; MIC99 [7]: 2 µM; solubility [15]: 17100 µM; solubility [16]: 9000 µM; MIC99 [9]: 2 µM; IC50 (A-431): > 30 µM; viability at 48 h, 30 µM [17]: 99%; MIC99 [8]: 2 µM; MIC99 [10]: 2 µM; MIC>99 (Mycobacterium kansasii [3]): 2 µM; viability at 48 h, 30 µM [18]: 105%
11 | O=[N+]([O-])c1cc(CSc2nnc(CCCN3CCN(Cc4ccccc4)CC3)o2)cc([N+](=O)[O-])c1 | 2 (≈ 0.997 µg/mL) | 32 (≈ 16 µg/mL) | 2 (≈ 0.997 µg/mL) | 2 (≈ 0.997 µg/mL) | –
12 | O=[N+]([O-])c1cc(-c2nnc(SCCCN3CCOCC3)o2)cc([N+](=O)[O-])c1 | 8 (≈ 3.16 µg/mL) | 125 (≈ 49.4 µg/mL) | 8 (≈ 3.16 µg/mL) | 16 (≈ 6.33 µg/mL) | –
13 | O=[N+]([O-])c1cc(CSc2nnc(CCCCCN3CCOCC3)o2)cc([N+](=O)[O-])c1 | 8 (≈ 3.5 µg/mL) | 125 (≈ 54.7 µg/mL) | 8 (≈ 3.5 µg/mL) | 8 (≈ 3.5 µg/mL) | –
14 | O=[N+]([O-])c1cc(CSc2nnc(CCCCCN3CCN(Cc4ccccc4)CC3)o2)cc([N+](=O)[O-])c1 | – | – | – | 2 (≈ 1.05 µg/mL) | MIC>99 (Mycobacterium kansasii [1]): 2 µM (≈ 1.05 µg/mL); MIC>99 (Mycobacterium avium): 16 µM (≈ 8.43 µg/mL); MIC>99 [2]: 1 µM (≈ 0.527 µg/mL)
15 | NNC(=O)c1ccncc1 [ISONIAZID] | > 250 | > 250 | – | 4 (≈ 0.549 µg/mL) | –
16 | CN1CCN(CCCCCc2nnc(SCc3cc([N+](=O)[O-])cc([N+](=O)[O-])c3)o2)CC1 | > 32 | 250 (≈ 113 µg/mL) | 32 (≈ 14.4 µg/mL) | > 32 | –
17 | O=[N+]([O-])c1cc(CSc2nnc(CCCCCN3CCCCC3)o2)cc([N+](=O)[O-])c1 | 16 (≈ 6.97 µg/mL) | 62.5 (≈ 27.2 µg/mL) | 16 (≈ 6.97 µg/mL) | 32 (≈ 13.9 µg/mL) | –
18 | CN1CCN(CCCSc2nnc(-c3cc([N+](=O)[O-])cc([N+](=O)[O-])c3)o2)CC1 | 16 (≈ 6.54 µg/mL) | 125 (≈ 51.1 µg/mL) | > 32 | > 32 | –
19 | O=[N+]([O-])c1cc(-c2nnn(CCCN3CCOCC3)n2)cc([N+](=O)[O-])c1 | 16 (≈ 5.81 µg/mL) | 500 (≈ 182 µg/mL) | 16 (≈ 5.81 µg/mL) | 16 (≈ 5.81 µg/mL) | –
20 | O=[N+]([O-])c1cc(CSc2nnc(CCCN3CCCCC3)o2)cc([N+](=O)[O-])c1 | 16 (≈ 6.52 µg/mL) | 250 (≈ 102 µg/mL) | 16 (≈ 6.52 µg/mL) | 16 (≈ 6.52 µg/mL) | –
21 | O=[N+]([O-])c1cc(-c2nnn(CCCN3CCN(Cc4ccccc4)CC3)n2)cc([N+](=O)[O-])c1 | 2 (≈ 0.905 µg/mL) | 8 (≈ 3.62 µg/mL) | 1 (≈ 0.452 µg/mL) | 1 (≈ 0.452 µg/mL) | –
22 | CN1CCN(CCCc2nnc(SCc3cc([N+](=O)[O-])cc([N+](=O)[O-])c3)o2)CC1 | > 32 | 1000 (≈ 422 µg/mL) | > 32 | > 32 | –
23 | O=[N+]([O-])c1cc(-c2nnc(SCCCN3CCN(Cc4ccccc4)CC3)o2)cc([N+](=O)[O-])c1 | 1 (≈ 0.485 µg/mL) | 2 (≈ 0.969 µg/mL) | 0.125 (≈ 0.0606 µg/mL) | 0.5 (≈ 0.242 µg/mL) | –
